Measurements taken from publication PMC5624809 (Journal of the American Chemical Society, 2017).
Read-outs that look alike come from different tables or passages of the source. Marks after values point to notes of the source that are not given here. Values belong to the molecule of their own block, whether it stands above or below them.

Experiments:
antithrombin (AT) [1] = molecular target: T1, antithrombin (AT) (Homo sapiens, UniProt P01008); assay: AT-binding affinity analysis using isothermal titration calorimetry; conditions: for Binding affinity (Kd) to AT / Kd: ITC; for Kd: read-out: Binding affinity (Kd) to AT
T1 sequence (P01008 33-464): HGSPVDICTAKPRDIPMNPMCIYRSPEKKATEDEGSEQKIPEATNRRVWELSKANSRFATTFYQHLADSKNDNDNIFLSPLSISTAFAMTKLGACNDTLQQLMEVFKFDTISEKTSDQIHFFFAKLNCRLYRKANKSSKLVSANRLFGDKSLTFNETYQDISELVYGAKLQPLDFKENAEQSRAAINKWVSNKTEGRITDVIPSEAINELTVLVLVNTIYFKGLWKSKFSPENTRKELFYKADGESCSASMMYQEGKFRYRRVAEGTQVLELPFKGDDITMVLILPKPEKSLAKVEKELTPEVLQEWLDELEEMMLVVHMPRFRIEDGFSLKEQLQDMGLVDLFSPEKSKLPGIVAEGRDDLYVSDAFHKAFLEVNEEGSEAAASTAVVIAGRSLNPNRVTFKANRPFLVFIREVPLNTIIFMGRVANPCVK

FXa [2] = assay: in vitro inhibition of the activity of FXa; format: biochemical; conditions: for IC50: read-out: Anti-FXa activity (IC50)
FXa [3] = assay: anti-FXa effect in a rat model; format: in vivo
Summary of the method: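 Anti-Xa activity measured at several time points after dosing, with a saline-treated group as control. Values are mean ± S.D. (n = 4). Each treated group was compared with control by two-tailed Student's t-test, with p < 0.05 flagged.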

antithrombin (AT) [4] = molecular target: T1, antithrombin (AT); conditions: cited from earlier work
FXa [5] = conditions: cited from earlier work
antithrombin (AT) [6] = molecular target: T1, antithrombin (AT); conditions: read-out: Binding affinity (Kd) to AT; affinity coelectrophoresis; cited from earlier work

Molecule: O=C(O)C1OC(OC2C(COS(=O)(=O)O)OC(OC3C(C(=O)O)OC(OC4C(COS(=O)(=O)O)OC(OC5C(C(=O)O)OC(Oc6ccc([N+](=O)[O-])cc6)C(O)C5O)C(NS(=O)(=O)O)C4OS(=O)(=O)O)C(OS(=O)(=O)O)C3O)C(NS(=O)(=O)O)C2O)C(O)C(O)C1OC1OC(COS(=O)(=O)O)C(O)C(O)C1NS(=O)(=O)O (stereo not drawn) [Comp 2, GlcNS6S-GlcA-GlcNS6S-IdoA2S-GlcNS3S6S-GlcA-pNP]
Binding affinity (Kd) to AT (antithrombin (AT) [1]): No binding | Anti-FXa activity (IC50) (FXa [2]): No inhibition

Molecule: O=C(O)[C@H]1O[C@@H](O[C@H]2[C@H](OS(=O)(=O)O)[C@@H](NS(=O)(=O)O)[C@@H](O[C@H]3[C@H](O)[C@@H](OS(=O)(=O)O)[C@H](O[C@H]4[C@H](OS(=O)(=O)O)[C@@H](NS(=O)(=O)O)[C@@H](O[C@H]5[C@H](O)[C@@H](O)[C@H](Oc6ccc([N+](=O)[O-])cc6)O[C@@H]5C(=O)O)O[C@@H]4COS(=O)(=O)O)O[C@H]3C(=O)O)O[C@@H]2COS(=O)(=O)O)[C@H](O)[C@@H](O)[C@@H]1O[C@H]1O[C@H](COS(=O)(=O)O)[C@@H](O)[C@H](O)[C@H]1NS(=O)(=O)O [Comp 3, GlcNS6S-GlcA-GlcNS3S6S-IdoA2S-GlcNS3S6S-GlcA-pNP]
anti-FXa activity (in words) (FXa [2]): strong anti-FXa activity | IC50 (FXa [2]): 11 nM

Molecule: O=C(O)[C@H]1O[C@@H](Oc2ccc([N+](=O)[O-])cc2)[C@H](O)[C@@H](O)[C@@H]1O[C@H]1O[C@H](COS(=O)(=O)O)[C@@H](O[C@@H]2O[C@@H](C(=O)O)[C@@H](O[C@H]3O[C@H](COS(=O)(=O)O)[C@@H](O[C@@H]4O[C@@H](C(=O)O)[C@@H](O[C@H]5O[C@H](COS(=O)(=O)O)[C@@H](O[C@@H]6O[C@H](C(=O)O)[C@@H](O[C@H]7O[C@H](COS(=O)(=O)O)[C@@H](O)[C@H](O)[C@H]7NS(=O)(=O)O)[C@H](O)[C@H]6O)[C@H](OS(=O)(=O)O)[C@H]5NS(=O)(=O)O)[C@H](O)[C@H]4OS(=O)(=O)O)[C@H](OS(=O)(=O)O)[C@H]3NS(=O)(=O)O)[C@H](O)[C@H]2OS(=O)(=O)O)[C@H](O)[C@H]1NS(=O)(=O)O [Comp 6, GlcNS6S-GlcA-GlcNS3S6S-IdoA2S-GlcNS3S6S-IdoA2S-GlcNS6S-GlcA-pNP]
AT binding (in words) (antithrombin (AT) [1]): high AT-binding affinity | Kd (antithrombin (AT) [1]): 5.6 ± 2.6 nM | anti-FXa activity (in words) (FXa [2]): displaying anti-FXa activity | IC50 (FXa [2]): 10.9 nM

Molecule: O=C(O)C1OC(OC2C(COS(=O)(=O)O)OC(OC3C(C(=O)O)OC(OC4C(COS(=O)(=O)O)OC(OC5C(C(=O)O)OC(Oc6ccc([N+](=O)[O-])cc6)C(O)C5O)C(NS(=O)(=O)O)C4O)C(OS(=O)(=O)O)C3O)C(NS(=O)(=O)O)C2OS(=O)(=O)O)C(O)C(O)C1OC1OC(COS(=O)(=O)O)C(O)C(O)C1NS(=O)(=O)O (stereo not drawn) [GlcA2S-containing 6-mer, GlcNS6S-GlcA-GlcNS3S6S-GlcA2S-GlcNS6S-GlcA-pNP]
Binding affinity (Kd) to AT (antithrombin (AT) [4]): No binding ^d | anti-FXa activity (in words) (FXa [5]): did not display anti-FXa activity

Molecule: O=C(O)C1OC(OC2C(COS(=O)(=O)O)OC(OC3C(C(=O)O)OC(OC4C(COS(=O)(=O)O)OC(OC5C(C(=O)O)OC(Oc6ccc([N+](=O)[O-])cc6)C(O)C5O)C(NS(=O)(=O)O)C4O)C(O)C3O)C(NS(=O)(=O)O)C2OS(=O)(=O)O)C(O)C(O)C1OC1OC(COS(=O)(=O)O)C(O)C(O)C1NS(=O)(=O)O (stereo not drawn) [IdoA-containing 6-mer, GlcNS6S-GlcA-GlcNS3S6S-IdoA-GlcNS6S-GlcA-pNP]
Kd (antithrombin (AT) [4]; read-out: Binding affinity (Kd) to AT): 32.6 ± 5.3 nM | anti-FXa activity (in words) (FXa [5]): exhibited anti-FXa activity | IC50 (FXa [5]; read-out: Anti-FXa activity (IC50)): 29.2 nM

Molecule: GlcNS6S-GlcA-GlcNS6S-IdoA2S-GlcNS3S6S-IdoA2S-GlcNS6S-GlcA-pNP [Comp 5]
AT binding (in words) (antithrombin (AT) [1]): binds to AT tightly | Kd (antithrombin (AT) [1]): 5.1 ± 1.4 nM | anti-FXa activity (in words) (FXa [2]): strong anti-FXa activity | IC50 (FXa [2]): 7.7 nM | anti-FXa potency in vivo (FXa [3]; within 30 min after the drug was administered): comparable anti-FXa potency to that of fondaparinux and compound 11*

Molecule: GlcNS-GlcA-GlcNS-IdoA2S-GlcNS3S-IdoA2S-GlcNS-GlcA-pNP [Comp 4]
Binding affinity (Kd) to AT (antithrombin (AT) [1]): No binding ^c | Anti-FXa activity (IC50) (FXa [2]): No inhibition

The next lines start with results.

IC50 (FXa [2]): 12.2 nM
Molecule: CO[C@H]1O[C@H](COS(=O)(=O)O)[C@@H](O[C@@H]2O[C@@H](C(=O)O)[C@@H](O[C@H]3O[C@H](COS(=O)(=O)O)[C@@H](O[C@@H]4O[C@H](C(=O)O)[C@@H](O[C@H]5O[C@H](COS(=O)(=O)O)[C@@H](O)[C@H](O)[C@H]5NS(=O)(=O)O)[C@H](O)[C@H]4O)[C@H](OS(=O)(=O)O)[C@H]3NS(=O)(=O)O)[C@H](O)[C@H]2OS(=O)(=O)O)[C@H](O)[C@H]1NS(=O)(=O)O [Fondaparinux, GlcNS6S-GlcA-GlcNS3S6S-IdoA2S-GlcNS6S-OMe, reference compound]
persistence of anti-FXa effect in vivo (FXa [3]; time after administration): persisted after 8 hours

IC50 (FXa [2]): 9.4 nM
Molecule: GlcNAc6S-GlcA-GlcNS3S6S-IdoA2S-GlcNS6S-IdoA2S-GlcNS6S-GlcA-pNP [Comp 11*]
Kd (antithrombin (AT) [6]): 8 ± 3 nM

IC50 (FXa [2]): 9.1 nM
Molecule: GlcNS6S-GlcA-GlcNS3S6S-IdoA2S-GlcNS6S-GlcA-pNP [Comp 8*]
anti-FXa activity (in words) (FXa [2]): displayed anti-FXa activity | Kd (antithrombin (AT) [6]): 7 ± 2 nM
